Screening results (PubChem BioAssay)
Only some compounds are listed: those with a hit (about 4.7% of all), similar ones and a draw of the others.
ADAM17 inh: ADAM17 inhibitors, primary screen, biochemical, QFRET; Disintegrin and metalloproteinase domain-containing protein 17 (Homo sapiens), P78536; recombinant ADAM17, EDANS/DABCYL FRET peptide cleavage; inhibition, % at 6.95 µM; actives 0.83% (n = 370,000);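 active means inhibition above the mean of compounds lying between control limits plus 3 SD, set per campaign, cut at about 8.5% in these data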;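 further: 0% = DMSO-only wells as the low control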
Target sequence (P78536 215-824 limits assumed): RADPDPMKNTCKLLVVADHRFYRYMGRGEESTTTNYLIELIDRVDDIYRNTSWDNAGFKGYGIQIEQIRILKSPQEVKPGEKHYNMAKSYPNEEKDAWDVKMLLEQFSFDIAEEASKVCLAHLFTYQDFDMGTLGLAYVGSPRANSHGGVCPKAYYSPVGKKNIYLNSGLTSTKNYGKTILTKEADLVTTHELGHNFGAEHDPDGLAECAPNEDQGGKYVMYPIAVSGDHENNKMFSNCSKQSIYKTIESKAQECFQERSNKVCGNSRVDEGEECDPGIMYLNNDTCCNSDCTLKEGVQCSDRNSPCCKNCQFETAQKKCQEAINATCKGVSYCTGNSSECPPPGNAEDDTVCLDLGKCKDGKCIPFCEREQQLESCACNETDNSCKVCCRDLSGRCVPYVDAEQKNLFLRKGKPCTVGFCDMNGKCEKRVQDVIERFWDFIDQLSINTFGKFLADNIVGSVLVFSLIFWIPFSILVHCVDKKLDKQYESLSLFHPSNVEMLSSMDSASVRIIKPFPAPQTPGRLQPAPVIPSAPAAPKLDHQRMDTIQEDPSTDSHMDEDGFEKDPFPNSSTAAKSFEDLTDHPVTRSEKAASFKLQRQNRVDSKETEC
ADAM10 inh: human ADAM10 inhibitors, primary screen, biochemical, QFRET, HTS | Disintegrin and metalloproteinase domain-containing protein 10 (Homo sapiens), O14672 | recombinant ADAM10, EDANS/DABCYL FRET peptide cleavage, 3 h | inhibition, % at 7 µM | actives 0.62% (n = 370,000) | AID 720582, 2013;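 active means inhibition above a per-campaign cutoff equal to the mean of compounds falling between control-based bounds plus 3 SD, cut at about 20% in these data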;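 further: 0% = DMSO wells while the 100% control is not disclosed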
MPTP inh: mitochondrial permeability transition pore inhibitors, primary screen, biochemical, isolated mouse mitochondria, absorbance | actives 1.4% (n = 360,000) | AID 602449, 2012 | Ca2+ swelling absorbance, 30 min | inhibition, % at 10 µM;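 active means inhibition of 50% or more, scaled per plate between neutral and stimulator controls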;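 further: 0% = DMSO wells given calcium and 100% = 1 mM EGTA wells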
SKN-1 inh: suppressors of acrylamide-induced Pgst-4::GFP reporter in worms, primary screen, SKN-1 inhibitor project, whole organism, uHTS, GFP/RFP fluorescence ratio, strain VP596; AID 624304, 2012; C. elegans VP596 Pgst-4::GFP/RFP ratio, 24 h; actives 0.49% (n = 360,000); inhibition, % at 21.8 µM;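 active means interference check ratio from 0.5 to 1.5 plus GFP to RFP signal ratio inhibition reaching or exceeding a fixed threshold, cut at about 30% in these data, passing the limit was not always enough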
NR3A LBD binder: binders of NR3A ligand-binding domain, primary screen, biophysical, differential scanning fluorimetry, uHTS | AID 1259313, 2017 | actives 2.5% (n = 340,000) | NR3A LBD differential scanning fluorimetry, Tm shift; 0% = protein alone, 100% = glycine-bound protein | Tm shift relative to glycine control, % at 25 µM;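 active means melting temperature shift of at least 10% of the positive control shift, at one fixed dose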
MT1-MMP act inh: blockers of MT1-MMP proenzyme processing, primary screen, HT1080 RFP-PRO-GFP cells, GFP/RFP fluorescence | Matrix metalloproteinase-14 (Homo sapiens), P50281 | GFP/RFP ratio fluorescence, overnight; percent of plate control window, DMSO zero | GFP/RFP ratio change, % at 20 µM | actives 0.061% (n = 360,000) | AID 651647, 2012;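 active means GFP/RFP ratio change of at least 30% with cell ATP level not reduced by more than half and red fluorescence within 50% of control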
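Read-out: GFP/RFP fluorescence ratio; Test system: RFP-PRO-GFP reporter HT1080 cells; Compound dosing: single-point 20 µM compound, 1% DMSO; Times: overnight compound exposure at 37 °C.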
ADAM10 confirm: human ADAM10 inhibitors, confirmation, biochemical, QFRET, triplicate; shares compounds with ADAM10 inh; ADAM10 QFRET peptide cleavage, EDANS fluorescence; inhibition, % at 6.95 µM; actives 1% (n = 2,100); AID 743208, 2013;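 active means inhibition above about 20% chosen separately for each screening run, limit read from the data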;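 further: 0% = DMSO wells and 100% = marimastat wells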
ADAM17 counter: ADAM17 inhibitors, counter-screen for ADAM10 exosite inhibitor project, biochemical, QFRET, high throughput | shares compounds with ADAM10 inh | ADAM17 QFRET peptide cleavage, EDANS fluorescence | inhibition, % at 6.95 µM | actives 0.5% (n = 2,100) | AID 743214, 2013;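 active means mean triplicate inhibition above the solvent-only control wells' mean plus 3 SD, cut at about 12% in these data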;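 further: 0% = DMSO wells and 100% = marimastat wells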
ADAM10 ctr: ADAM10 inhibitors, counter-screen for ADAM17 exosite inhibitor project, biochemical, FRET, human ADAM10 | recombinant ADAM10, EDANS/DABCYL FRET peptide cleavage, 3 h | shares compounds with ADAM17 inh | inhibition, % at 6.95 µM | actives 47% (n = 2,900);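 active means mean inhibition over the triplicate runs exceeds the activity threshold set in the earlier primary screen, cut at about 20% in these data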;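 further: 0% = DMSO wells and 100% = marimastat wells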
ADAM17 confirm: ADAM17 inhibitors, hit retest, confirmation, biochemical, QFRET peptide cleavage. AID 743257, 2014. shares compounds with ADAM17 inh. inhibition, % at 6.95 µM. recombinant ADAM17, EDANS/DABCYL QFRET peptide cleavage. actives 65% (n = 2,900);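 active means mean inhibition across replicates above the hit cutoff set in the primary screen, cut at about 8.5% in these data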;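 further: 0% = DMSO wells and 100% = marimastat wells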
An asterisk follows results filed as active.

`CCCCC[C@@H](C)N1C[C@H](COCc2ccccc2)Oc2cc(N3CCC[C@@H]3CO)ccc2S1(=O)=O` gave ADAM17 inh 8.7*, ADAM10 inh 21*, MPTP inh 0, SKN-1 inh 7, MT1-MMP act inh -9, ADAM10 confirm 7, ADAM17 counter 2, ADAM10 ctr 18 and ADAM17 confirm 10*.
For COCOCCn1cc(CN2CCS(=O)(=O)N(Cc3ccc(-c4ccc(Cl)cc4)cc3)C(C(C)C)C2=O)nn1 (configuration not stated) the results were ADAM17 inh 3, ADAM10 inh 4, MPTP inh 0, SKN-1 inh 4 and MT1-MMP act inh -1.
`O=C(CSc1nc2ccccc2c(=O)n1-c1ccc(F)c(Cl)c1)Nc1cccc(S(=O)(=O)N2CCOCC2)c1` gave ADAM17 inh 10*, ADAM10 inh 20*, MPTP inh 1, SKN-1 inh 15, NR3A LBD binder 5, MT1-MMP act inh 0, ADAM10 confirm 8, ADAM17 counter 2, ADAM10 ctr 30* and ADAM17 confirm 20*.
Screening COc1ccc(C(O)c2nc(-c3ccc4ccccc4c3)cs2)cc1 (configuration not stated) returned ADAM17 inh 20*, ADAM10 inh 42*, MPTP inh 1, SKN-1 inh 6, MT1-MMP act inh -6, ADAM10 confirm 6, ADAM17 counter 3, ADAM10 ctr 21* and ADAM17 confirm 14*.
For Cc1ccc(S(=O)(=O)NCC(=O)OCC(=O)Nc2ccc(C)c(S(=O)(=O)N3CCOCC3)c2)cc1 the results were ADAM17 inh 6, ADAM10 inh 5, MPTP inh -1, SKN-1 inh 8, NR3A LBD binder 3 and MT1-MMP act inh 0.
C/C=C/c1ccc(OCCCCn2cncn2)c(OC)c1 was read as ADAM17 inh 1, ADAM10 inh 2, MPTP inh 0, SKN-1 inh 3, NR3A LBD binder 0 and MT1-MMP act inh -6.
`O=C(Oc1ccc(OC(=O)c2ccco2)c(S(=O)(=O)c2ccc(Cl)cc2)c1)c1ccco1` gave ADAM17 inh 8.8*, ADAM10 inh 26*, MPTP inh -1, SKN-1 inh -5, NR3A LBD binder -1, MT1-MMP act inh 1, ADAM10 confirm 4, ADAM17 counter 2, ADAM10 ctr 20 and ADAM17 confirm 9.7*.
